High-throughput results: PubChem, several laboratories
The full list was thinned out, with hits kept by preference.
Lmaj promast – Leishmania major promastigote growth inhibition; inhibition, % at 10 µM; 200,000 tested, 9% active; Leishmania major promastigotes, resazurin fluorescence viability; in the data active = inhibition above about 50%;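 note: promastigotes grown with compound for 44 hours at 28 °C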
PolyA inh – blocks polyadenylation in yeast reporter cells | S. cerevisiae SKY197-pL101 polyadenylation reporter, beta-gal luminescence; efflux-impaired pdr1/pdr3 knockout yeast; score 100 = 6 SD above DMSO | 300,000 tested, 0.02% active | activity score, % at 12 µM | AID 1875;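 active = lowest replicate activity score at least 50, where 100 means six control SD above control mean; inconclusive = lowest score under 50 but half or more replicates reach 50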;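 note: yeast exposed to compound for 9 h at 30 °C; higher score means more reporter readthrough which indicates perturbed polyadenylation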
NLRP3 yeast inh – inhibitors of NALP3 inflammasome in yeast. Yeast reconstituted NLRP3/ASC/caspase-1, beta-gal luminescence, 24 h. inhibition, % at 10 µM. 330,000 tested, 0.39% active. AID 2825;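 active = inhibition of 50% or more; inactive = inhibition below 50%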;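 note: plate controls were induced DMSO wells for no effect and uninduced yeast grown without galactose for full effect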
Calb FLC – affects C. albicans growth with fluconazole. C. albicans CaCi-2 + fluconazole, Alamar Blue growth, 48 h. AID 1979. 300,000 tested, 0.57% active. growth inhibition, % (concentration not given with the values);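 active = growth inhibition above about 58% in most replicates, limit read from the data, passing the limit was not always enough; inconclusive = exactly half the replicates above a set limit; inactive = most replicates below a set limit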;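 note: all wells also contain fluconazole at 8 µg/ml as a sub-toxic cotreatment; 0% = median of DMSO wells and 100% = median of geldanamycin control wells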
NALP1 yeast inh – inhibitors of NALP1 inflammasome in yeast; S. cerevisiae NALP1/ASC/caspase-1 growth, X-gal OD620, 72 h; inhibition, % at 10 µM; 280,000 tested, 0.61% active; in the data active = inhibition mostly above about 24%, no sharp cut-off; inactive = mostly below about 32%
T cruzi repl – T. cruzi replication inhibition. T. cruzi beta-gal in NIH3T3, luminescence, 90 h. inhibition, % (concentration not given with the values). 300,000 tested, 1.4% active. AID 1885;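 active = mean inhibition across valid replicates above about 55%, limit read from the data; inconclusive = mean below that limit but half or more replicates reach it; inactive = mean below it, under half of replicates reach it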;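 note: signal also drops with host cell toxicity which is not excluded here; 0% = plate median of DMSO wells and 100% = zero luminescence signal; higher percent means less beta-gal luminescence so fewer parasites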
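System: mouse NIH/3T3 fibroblasts infected with β-gal-expressing T. cruzi Tulahuen C4 / Input: NIH/3T3 cells, 5,000 per well / Buffer or medium: Low-serum DMEM with 2% FBS / Probe or stimulus: 5000 reporter trypomastigotes per well / Schedule: ≥90 h infection period, 3 h prior cell attachment / Measured by: GalScreen luminescence, 60 min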
* = called active by the depositor; ? = inconclusive; / = no result shown.

SMILES	Lmaj promast	PolyA inh	NLRP3 yeast inh	Calb FLC	NALP1 yeast inh	T cruzi repl
COc1ccc(NC(=O)c2cnc(C)cn2)c2ncccc12	85.8*	-11.2	/	0.1	0.8	-13.4
CC(=O)Nc1cccc(/C(C)=N/NS(=O)(=O)c2ccccc2)c1	-3.4	-21.3	10.9	-11.9	-14.3	-2.3
O=C(Nc1nc(-c2ccccn2)cs1)c1cccc(-n2cnnn2)c1	/	-11.1	-9.7	-15.1	-11.0	62.8*
Cn1cnnc1SCNC(=O)C(F)(F)F	2.8	20.0	7.6	-5.2	-13.1	-13.3
CCN1CCCC1CNC(=O)C1CCN(C(=O)c2cc3sccc3n2Cc2ccc(F)cc2)CC1 (stereo not given)	90.2*	26.4	30.7	-9.5	0.6	31.0
COCc1cc(C)nc(SCC(=O)Nc2ccccc2C)c1C#N	-0.8	1.1	-10.9	3.4	1.5	-2.9
CN(Cc1ccon1)C(=O)CC1C(=O)NCCN1CC(C)(C)C (stereo not given)	-5.2	-14.6	16.4	-8.3	0.0	1.5
Cc1cccc(OCCCCCN2CCOCC2)c1	/	-13.1	25.6	-26.6	23.4	-14.5
Cc1ccc(OCCC(=O)Nc2ccc(F)c(F)c2)cc1	-5.1	-6.7	24.7	-30.3	24.6	14.0
COC(=O)c1cc(=O)n(CCc2ccc(OC)c(OC)c2)c(=Nc2ccc(F)c(Cl)c2)s1	98.3*	-9.3	9.0	1.1	-0.5	47.7
C=CCNC(=S)N1CCN(c2ncc(C(F)(F)F)cc2Cl)CC1	/	-7.7	23.6	11.6	5.5	0.3
CCOC(=O)c1sc(Nc2nc(C)cc(OC)n2)nc1C	55.9*	10.8	10.7	22.4	-14.0	23.3
O=C(NCc1ccco1)C1CCN(Cc2ccc(F)cc2)CC1	91.2*	-15.6	18.1	7.7	3.3	-5.0
N#Cc1ccc(/C=N/NC(=O)CCc2ccc(S(=O)(=O)N3CCOCC3)cc2)cc1	-2.0	15.9	12.1	-7.3	22.1	7.7
O=C(Nc1ccncc1)c1cc(S(=O)(=O)N2CCN(c3ccccc3)CC2)ccc1Cl	/	-5.7	19.6	-12.0	/	61.2*
CCCCCOc1ccc(C(=O)C(c2ccccc2)N2CCOCC2)cc1 (stereo not given)	32.6	-11.3	4.9	30.2	-89.0	18.9
CC(=O)N1CCc2cc(S(=O)(=O)CCC(=O)Nc3ccccc3F)ccc21	/	5.8	6.7	4.7	30.6	-11.9
CC(=O)/C=C/c1ccc2ccccc2n1	100.4*	19.3	33.1	1.1	8.1	-31.4
CNC(=O)NCC12CC3CC(CC(C3)C1)C2	-1.9	-9.7	4.2	-34.5	-13.0	3.9
COC(=O)c1ccc(COc2ccccc2/C=C(\C#N)C(=O)Nc2c(C)cc(C)cc2C)cc1	100.2*	2.2	8.8	?	30.2	47.1
CC/C(=N\NS(C)(=O)=O)c1ccccc1	-6.1	13.6	-5.1	-16.0	43.8*	-11.2
COc1cccc(-c2nc(-c3ccccc3)nc(N3CCN(C)CC3)c2C#N)c1	50.8*	2.7	29.3	-4.2	15.1	43.1
COc1ccc(C2C(C#N)=C(N)N(c3ccccc3)C3=C2C(=O)CCC3)cc1Cn1cc([N+](=O)[O-])cn1 (stereo not given)	99.5*	-0.5	13.5	3.4	-2.5	29.3
O=C(Cn1cncn1)NCCC(c1ccccc1)c1ccccc1	-2.3	-0.6	7.0	2.8	5.9	-0.7
COc1ccc(C2c3c(ncn(Cc4ccco4)c3=N)Oc3ccc4ccccc4c32)cc1 (stereo not given)	99.0*	-13.1	11.6	3.5	27.0	8.9
SMILES	Lmaj promast	PolyA inh	NLRP3 yeast inh	Calb FLC	NALP1 yeast inh	T cruzi repl
COc1ccc(COC(=O)c2ccc(N3CCCC3=O)cc2)cc1F	-6.4	-3.3	27.9	21.0	4.9	-11.9
CC(=O)c1c(C)[nH]c(C(=O)NC(C)c2ccccc2)c1C (stereo not given)	-0.1	4.6	-1.8	-2.5	13.6	-10.5
COc1cc(C)c(S(=O)(=O)NC2CC(C)(C)NC(C)(C)C2)cc1C	4.1	-1.8	4.1	-4.2	-0.9	3.9
COC(=O)c1sccc1NC(=O)Nc1ccc(OC)cc1	/	-16.0	20.7	6.5	8.8	-12.8
CC(=O)Nc1ccc(Nc2nnc(-c3ccc(C)c(S(=O)(=O)NCC4CCCO4)c3)c3ccccc23)cc1 (stereo not given)	/	1.6	16.2	-5.2	-3.4	-6.3
COc1cc2nc(N(CCCN(C)C)C(=O)c3ccc(S(=O)(=O)N4CCc5ccccc54)cc3)sc2cc1OC	/	12.0	6.5	-7.3	/	54.5*
COc1cccc(-c2cc(C(=O)Nc3ccc(N(C)C(C)=O)cc3)c3cc(Br)ccc3n2)c1	/	-5.2	21.0	-13.3	/	60.9*
OCCCNc1cc(-c2ccnc(Nc3cccc(Cl)c3)n2)ccn1	/	-0.6	45.9	114.1*	/	50.0
CN1CCN(NC(=S)Nc2ccc(OC(F)F)cc2)CC1	26.6	2.6	-16.6	2.2	15.5	5.7
CC[C@@]1(C(=O)OC)N[C@H](CN(C)C(=O)c2ccc(F)cc2)[C@@H]2C(=O)N(C)C(=O)[C@@H]21	/	/	0.8	/	/	/
Cc1cc(N2CC(C(=O)NCc3cccnc3)CC2=O)ccc1C(C)C (stereo not given)	/	-6.9	5.3	-0.9	/	-7.2
COc1ccc(Cc2nc3c4c(ncn3n2)Oc2ccc3ccccc3c2C4c2ccc(OC)c(OC)c2)cc1 (stereo not given)	22.0	14.4	-2.7	19.1	17.7	57.2*
O=C(C1CCN(Cc2ccc(Cl)cc2)CC1)N1CCN(C(c2ccccc2)c2ccccc2)CC1	87.5*	8.1	5.0	7.3	34.7	25.9
Cc1cccc2c(=O)cc(C)n(CC(N)=O)c12	/	-12.1	-3.8	5.2	/	-1.5
CC1CCCN(CC(O)COCC2COc3ccccc3O2)C1 (stereo not given)	85.9*	13.7	6.3	-11.3	-6.8	7.9
Clc1cccc(CNCCCSc2ncccn2)c1	/	12.9	-1.0	-15.7	-1.7	37.6
CC(C)(C)n1nnnc1C(c1cccnc1)N1CCN(c2ccccc2)CC1 (stereo not given)	78.5*	-14.5	8.1	-4.0	5.8	54.9*
COc1ccc(Cl)cc1S(=O)(=O)Oc1ccc(NC(C)=O)cc1	-0.9	-9.1	7.1	-1.0	6.4	7.2
S=C(Nc1ccccc1)N1CCN(C2CCCCC2)CC1	88.3*	0.6	8.5	-7.8	/	4.2
O=[N+]([O-])c1cccc(/C=C/C=N/Nc2nc(N3CCCCC3)nc(N3CCCCC3)n2)c1	33.2	-21.4	27.8	18.4	-8.8	33.0
O=C(CNC(=O)c1ccco1)NCC(=O)OCc1ccc(F)cc1	/	-9.3	8.9	-1.3	16.1	-6.4
CC(CCc1ccccc1)NC(=O)/C=C/c1ccc(Cl)cc1 (stereo not given)	52.4*	11.5	24.3	-3.9	30.4	-1.7
CCOc1ccc(S(=O)(=O)NCc2ccc(Cl)cc2)c2cccnc12	99.3*	1.9	23.0	25.0	34.5	3.1
Cc1ccc(-c2cc(C(F)F)nc(NCC3CCCO3)n2)cc1 (stereo not given)	64.2*	-12.5	34.1	-6.7	16.3	24.1
Cc1ccc(C)c(N(CC(=O)NCc2ccc3c(c2)OCO3)C(=O)CCC(=O)Nc2ccccn2)c1	56.3*	-10.8	27.5	1.2	-16.2	11.0
CCOC(=O)c1sc2nc(NC(=O)C(C)(C)C)sc2c1C	65.0*	-10.7	36.9	-6.3	3.7	16.6
Cc1ccc(/C=N/Nc2nc3ccccc3[nH]2)s1	57.5*	-4.3	20.1	?	34.1	30.0
